Experimental data published in ChEMBL document CHEMBL3352548, “Small-molecule suppression of β-lactam resistance in multidrug-resistant gram-negative pathogens” (J Med Chem, 2014).
Converted amounts (≈) assume the structure as drawn. The source made the active and inactive calls. The rule behind the calls is not given here.

Assays:
Acinetobacter baumannii [1] = assay: Antibacterial activity against Acinetobacter baumannii ATCC BAA-1605 assessed as complete inhibition of bacterial growth after 16 hrs by microdilution method; type: functional; conditions: ATCC BAA-1605, 16 h
How it was run: (§1)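 MIC of each compound alone was determined first. Antibiotic MICs (imipenem or meropenem for A. baumannii; ceftazidime or meropenem for P. aeruginosa) were then measured with compound at fixed sub-MIC concentrations. Fold reduction is MIC without compound divided by MIC with compound.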

Acinetobacter baumannii [2] = assay: Antibacterial activity against Acinetobacter baumannii ATCC BAA-1605 assessed as fold reduction in meropenem MIC at 30 uM after 16 hrs by microdilution method; type: functional; how it was run: as §1
Pseudomonas aeruginosa [3] = assay: Antibacterial activity against Pseudomonas aeruginosa PA53 assessed as fold reduction in meropenem MIC at 15 uM after 16 hrs by microdilution method; type: functional; how it was run: as §1
Acinetobacter baumannii [4] = assay: Antibacterial activity against Acinetobacter baumannii ATCC BAA-1605 assessed as fold reduction in meropenem MIC at 60 uM after 16 hrs by microdilution method; type: functional; how it was run: as §1
Pseudomonas aeruginosa [5] = assay: Antibacterial activity against Pseudomonas aeruginosa PA53 assessed as complete inhibition of bacterial growth after 16 hrs by microdilution method; type: functional; conditions: PA53, 16 h; how it was run: as §1
Pseudomonas aeruginosa [6] = assay: Antibacterial activity against Pseudomonas aeruginosa PA53 assessed as fold reduction in meropenem MIC at 60 uM after 16 hrs by microdilution method; type: functional; how it was run: as §1
Pseudomonas aeruginosa [7] = assay: Antibacterial activity against Pseudomonas aeruginosa PA53 assessed as fold reduction in ceftazidime MIC at 60 uM after 16 hrs by microdilution method; type: functional; how it was run: as §1
Acinetobacter baumannii [8] = assay: Antibacterial activity against Acinetobacter baumannii ATCC BAA-1605 assessed as fold reduction in imipenem MIC at 60 uM after 16 hrs by microdilution method; type: functional; how it was run: as §1
Acinetobacter baumannii [9] = assay: Antibacterial activity against Acinetobacter baumannii ATCC BAA-1605 assessed as reduction in CFU at 4 ug/ml after 6 hrs by time kill assay; type: functional
How it was run: (§2)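 Time-kill: cultures were grown at 37 °C with shaking with compound (15 μM for BAA-1605, 60 μM for PA53), meropenem (1–32 μg/mL for BAA-1605, 1–64 μg/mL for PA53), or both. Samples taken at 2, 4, 6, 8 and 24 h were serially diluted in CAMHB, plated on nutrient agar, incubated overnight at 37 °C, and colonies counted.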

Acinetobacter baumannii [10] = assay: Antibacterial activity against Acinetobacter baumannii ATCC BAA-1605 assessed as reduction in CFU at 1 ug/ml after 6 hrs by time kill assay; type: functional; how it was run: as §2
Pseudomonas aeruginosa [11] = assay: Antibacterial activity against Pseudomonas aeruginosa PA53 assessed as reduction in CFU at 4 ug/ml after 6 hrs by time kill assay; type: functional; how it was run: as §2
Pseudomonas aeruginosa [12] = assay: Antibacterial activity against Pseudomonas aeruginosa PA53 assessed as reduction in CFU at 1 ug/ml after 6 hrs by time kill assay; type: functional; how it was run: as §2
Acinetobacter baumannii [13] = assay: Antibacterial activity against Acinetobacter baumannii ATCC BAA-1605 assessed as fold reduction in imipenem MIC at 30 uM after 16 hrs by microdilution method; type: functional; how it was run: as §1
Pseudomonas aeruginosa [14] = assay: Antibacterial activity against Pseudomonas aeruginosa PA53 assessed as reduction in CFU at 60 uM after 6 hrs by time kill assay; type: functional; how it was run: as §2
Acinetobacter baumannii [15] = assay: Antibacterial activity against Acinetobacter baumannii ATCC BAA-1605 assessed as reduction in CFU at 60 uM after 6 hrs by time kill assay; type: functional, organism-based
Acinetobacter baumannii [16] = assay: Antibacterial activity against Acinetobacter baumannii ATCC BAA-1605 assessed as reduction in meropenem MIC at 60 uM after 6 hrs by time kill assay; type: functional
Pseudomonas aeruginosa [17] = assay: Antibacterial activity against Pseudomonas aeruginosa PA53 assessed as reduction in meropenem MIC at 60 uM after 6 hrs by time kill assay; type: functional, organism-based
Acinetobacter baumannii [18] = assay: Antibacterial activity against Acinetobacter baumannii ATCC BAA-1605 assessed as fold reduction in meropenem MIC at 7.5 uM after 16 hrs by microdilution method; type: functional; how it was run: as §1
Pseudomonas aeruginosa [19] = assay: Antibacterial activity against Pseudomonas aeruginosa PA53 assessed as fold reduction in ceftazidime MIC at 15 uM after 16 hrs by microdilution method; type: functional; how it was run: as §1
Acinetobacter baumannii [20] = assay: Antibacterial activity against Acinetobacter baumannii ATCC BAA-1605 assessed as fold reduction in imipenem MIC at 7.5 uM after 16 hrs by microdilution method; type: functional; how it was run: as §1
Pseudomonas aeruginosa [21] = assay: Antibacterial activity against Pseudomonas aeruginosa PA53 assessed as fold reduction in meropenem MIC at 30 uM after 16 hrs by microdilution method; type: functional; how it was run: as §1
Pseudomonas aeruginosa [22] = assay: Antibacterial activity against Pseudomonas aeruginosa PA53 assessed as fold reduction in ceftazidime MIC at 30 uM after 16 hrs by microdilution method; type: functional; how it was run: as §1
Acinetobacter baumannii [23] = assay: Antibacterial activity against Acinetobacter baumannii ATCC BAA-1605 assessed as fold reduction in meropenem MIC at 15 uM after 16 hrs by microdilution method; type: functional; how it was run: as §1
Acinetobacter baumannii [24] = assay: Antibacterial activity against Acinetobacter baumannii ATCC BAA-1605 assessed as fold reduction in imipenem MIC at 15 uM after 16 hrs by microdilution method; type: functional; how it was run: as §1

| MIC (Acinetobacter baumannii [1]) | MIC (Pseudomonas aeruginosa [5]) [µM] | Compound | fold change (FC) (Acinetobacter baumannii [4]) | fold change (FC) (Pseudomonas aeruginosa [6]) | fold change (FC) (Pseudomonas aeruginosa [7]) | other results |
| --- | --- | --- | --- | --- | --- | --- |
| 100 µM |  | CCCCCC(=O)Nc1cccc(-c2c[nH]c(N)n2)c1 |  |  |  |  |
|  |  | Cl.Nc1ncc(-c2ccc(NC(=O)c3ccc(F)c(Cl)c3)cc2)[nH]1 |  |  |  | fold change (FC) (Acinetobacter baumannii [2]): 4; fold change (FC) (Pseudomonas aeruginosa [3]): 1 |
| > 200 µM | > 200 | Cl.Nc1nc(-c2ccc(NC(=O)c3cccc(Br)c3)cc2)c[nH]1 | 16 | 4 | 16 | fold change (FC) (Acinetobacter baumannii [8]): 8 |
| 200 µM |  | CCCCCc1ccc(C(=O)Nc2ccc(-c3cnc(N)[nH]3)cc2)cc1 |  |  |  |  |
|  |  | Cl.Nc1ncc(-c2ccc(NC(=O)c3cc(I)c(I)c(I)c3)cc2)[nH]1 | 2 | 1 |  |  |
| > 200 µM | > 200 | Cl.Nc1nc(-c2ccc(NC(=O)c3ccc(Cl)cc3)cc2)c[nH]1 | 8 | 2 | 1 | fold change (FC) (Acinetobacter baumannii [8]): 4 |
|  |  | Cl.Nc1ncc(-c2ccc(NC(=O)c3cccc(I)c3)cc2)[nH]1 | 8 | 1 |  |  |
|  |  | Cl.Nc1ncc(-c2ccc(NC(=O)c3cc(Br)cc(Br)c3)cc2)[nH]1 |  | 1 |  | fold change (FC) (Acinetobacter baumannii [2]): 4 |
| 100 µM | 200 | Cl.Nc1nc(-c2ccc(NC(=O)c3cc(F)c(F)c(F)c3)cc2)c[nH]1 |  | 2 | 1 | fold change (FC) (Acinetobacter baumannii [2]): 8; fold change (FC) (Acinetobacter baumannii [13]): 8 |
| 100 µM |  | Nc1ncc(-c2ccc(NC(=O)/C=C/c3ccccc3)cc2)[nH]1 |  |  |  |  |
| 100 µM |  | CCCCCCc1ccc(-c2c[nH]c(N)n2)cc1 |  |  |  |  |
| 100 µM | 200 | Cl.Nc1nc(-c2ccc(NC(=O)c3c(Cl)cc(Cl)cc3Cl)cc2)c[nH]1 |  | 4 | 1 | fold change (FC) (Acinetobacter baumannii [2]): 4; fold change (FC) (Acinetobacter baumannii [13]): 1 |
|  |  | Cl.Nc1ncc(-c2ccc(NC(=O)c3cccc(Cl)c3Cl)cc2)[nH]1 | 2 | 1 |  | Activity (Pseudomonas aeruginosa [14]): inactive; Activity (Acinetobacter baumannii [15]): inactive; fold change (FC) (Acinetobacter baumannii [16]): 2; Activity (Pseudomonas aeruginosa [17]): inactive |
|  |  | Cl.Nc1ncc(-c2ccc(NC(=O)c3ccc(I)cc3)cc2)[nH]1 | 2 | 1 |  |  |
|  |  | Cl.Nc1ncc(-c2ccc(NC(=O)c3ccc(Cl)cc3Cl)cc2)[nH]1 | 4 | 1 |  |  |
| 200 µM |  | CCCCCCC(=O)Nc1ccc(-c2cnc(N)[nH]2)cc1 |  |  |  |  |
| 25 µM | 50 | Cl.Nc1nc(-c2ccc(NC(=O)c3ccc(C(F)(F)F)c(F)c3)cc2)c[nH]1 |  |  |  | fold change (FC) (Acinetobacter baumannii [18]): 4; fold change (FC) (Pseudomonas aeruginosa [3]): 4; fold change (FC) (Pseudomonas aeruginosa [19]): 8; fold change (FC) (Acinetobacter baumannii [20]): 2 |
| > 200 µM | 200 | Cl.Nc1nc(-c2ccc(NC(=O)c3cccc(F)c3)cc2)c[nH]1 | 4 | 2 | 1 | fold change (FC) (Acinetobacter baumannii [8]): 2 |
|  |  | Cl.Nc1ncc(-c2ccc(NC(=O)c3ccc(Br)cc3F)cc2)[nH]1 | 2 | 1 |  |  |
| > 200 µM | 200 | Cl.Nc1nc(-c2ccc(NC(=O)c3ccc(F)cc3)cc2)c[nH]1 | 4 | 2 | 1 | fold change (FC) (Acinetobacter baumannii [8]): 2 |
| > 200 µM | > 200 | Cl.Nc1nc(-c2ccc(NC(=O)c3ccccc3F)cc2)c[nH]1 | 2 | 2 | 1 | fold change (FC) (Acinetobacter baumannii [8]): 1 |
| 200 µM | 100 (≈ 31.4 µg/mL) | Nc1ncc(-c2ccc(NC(=O)c3cc(F)cc(F)c3)cc2)[nH]1 | 16 |  |  | fold change (FC) (Pseudomonas aeruginosa [21]): 2; fold change (FC) (Pseudomonas aeruginosa [22]): 1; fold change (FC) (Acinetobacter baumannii [8]): 8 |
|  |  | Cl.Nc1ncc(-c2ccc(NC(=O)c3ccc(Cl)c(Cl)c3)cc2)[nH]1 |  |  |  | fold change (FC) (Acinetobacter baumannii [2]): 64; fold change (FC) (Pseudomonas aeruginosa [21]): 1 |
| 50 µM | 100 | Cl.Nc1nc(-c2ccc(NC(=O)c3ccc(C(F)(F)F)cc3)cc2)c[nH]1 |  |  |  | fold change (FC) (Acinetobacter baumannii [23]): 4; fold change (FC) (Pseudomonas aeruginosa [21]): 8; fold change (FC) (Pseudomonas aeruginosa [22]): 8; fold change (FC) (Acinetobacter baumannii [24]): 4 |
| > 200 µM | > 200 | Cl.Nc1nc(-c2ccc(NC(=O)c3ccc(Br)cc3)cc2)c[nH]1 | 16 | 2 | 1 | fold change (FC) (Acinetobacter baumannii [8]): 8 |
| > 200 µM | > 200 | Cl.Nc1nc(-c2ccc(NC(=O)c3c(F)c(F)c(F)c(F)c3F)cc2)c[nH]1 | 2 | 2 | 1 | fold change (FC) (Acinetobacter baumannii [8]): 1 |

| Compound | MIC (Acinetobacter baumannii [1]) | MIC (Pseudomonas aeruginosa [5]) [µM] | fold change (FC) (Acinetobacter baumannii [4]) | fold change (FC) (Pseudomonas aeruginosa [6]) | fold change (FC) (Pseudomonas aeruginosa [7]) | other results |
| --- | --- | --- | --- | --- | --- | --- |
| C[C@@H](O)[C@H]1C(=O)N2C(C(=O)O)=C(S[C@@H]3CN[C@H](C(=O)N(C)C)C3)[C@H](C)[C@H]12 [MEROPENEM] | 32 µg/mL |  |  |  |  | fold change (FC) (Acinetobacter baumannii [9]): <0.1; fold change (FC) (Acinetobacter baumannii [10]): <0.1; fold change (FC) (Pseudomonas aeruginosa [11]): 0.2; fold change (FC) (Pseudomonas aeruginosa [12]): 0.2 |
| C[C@@H](O)[C@H]1C(=O)N2C(C(=O)O)=C(SCCNC=N)C[C@H]12 [IMIPENEM ANHYDROUS] | 16 µg/mL |  |  |  |  |  |
